The sample as a whole holds a higher share of hits than the screen did.
T cruzi intra: blocks T. cruzi growth inside host cells; intracellular Trypanosoma cruzi in host cells, plate reader; activity score (inhibition), % at 5.01 µM; hit rate 4.9% among 22,000; in the data active = activity score above about 55%;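 note: parasites and compound incubated about four days before reading; 0% = median of neutral control wells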
INS-1E rescue: INS-1E beta cell protection from cytokine death | protection from cytokine-induced ATP loss, % at 10 µM | INS-1E cytokine-induced death, ATP luminescence, 48 h; normalised: neutral wells 0, positive control 100 | hit rate 0.1% among 20,000 | AID 488910;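 active = mean replicate protection from cytokine-induced ATP loss at least 50% and at least 75% of replicates each reaching 50%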
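Material: INS-1E rat cells; Quantity: 8000 cells/well; Buffer or medium: phenol-red-free RPMI with 5% fetal bovine serum; Probe or stimulus: cytokine cocktail of IFN-γ, TNF-α and IL-1β; Compound dosing: single test concentration per compound, delivered by pin transfer; Incubation: 48 h co-treatment, 10 min post-lysis read; Signal: CellTiter-Glo luminescence.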
A1 apoptosis 2: compounds inhibiting A1, read as caspase activation. MEF A1-2A-BIM cells, caspase-Glo luminescence, 3 h; percent of clofoctol response, DMSO zero. caspase activation, % (test concentration not listed). 24,000 tested, under 10 active. AID 2465; in the data active = caspase activation above about 5.9%
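Test system – A1-2A-BIM-expressing MEF cells · Input – 2500 cells/well · Medium – RPMI-1640 growth medium with 10% FBS · Compound dosing – 50 nL pinned compound · Timing – 3 h compound exposure at 37 °C · Technique – Caspase-Glo luminescence (DEVD substrate) · Evaluation – Caspase-3/7 activity from luminescence increase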
Numbers without * were called inactive; ? = inconclusive; / = no result shown.

SMILES	T cruzi intra	INS-1E rescue	A1 apoptosis 2
CC(C)(C)OC(=O)NC1(/C=N/NC(=O)CCCCCCC(=O)NO)CCCC1	/	/	0
Cc1noc(C)c1S(=O)(=O)Nc1ccc2c(c1)C(=O)N([C@@H](C)CO)C[C@H](C)[C@@H](CN(C)Cc1ccc(C(=O)Nc3ccccc3N)cc1)O2	43	-14	-1
C[C@H](CO)N1C[C@H](C)[C@@H](CN(C)Cc2ccc(Oc3ccccc3)cc2)OCc2cnnn2CCCC1=O	83*	/	2
C[C@@H]1CCCCO[C@@H](CN(C)C(=O)Nc2ccc(F)cc2)[C@@H](C)CN([C@H](C)CO)C(=O)c2cc(NS(=O)(=O)c3ccc(Cl)cc3)ccc2O1	65*	-6	0
Cc1ccc(S(=O)(=O)N(C)C[C@H]2Oc3ccc(NC(=O)Nc4c(C)noc4C)cc3C(=O)N([C@H](C)CO)C[C@@H]2C)cc1	-19	0	2
COc1ccc(CN(C)C[C@@H]2OCCCC[C@H](C)Oc3ccc(NC(=O)Nc4ccc(C(F)(F)F)cc4)cc3C(=O)N([C@@H](C)CO)C[C@H]2C)cc1	/	/	1
Cc1cc(C(=O)Nc2cccc3c2O[C@H](CN(C)C(=O)Nc2ccccc2)[C@@H](C)CN([C@@H](C)CO)C3=O)n(C)n1	-41	4	0
C[C@H](CO)N1C[C@H](C)[C@H](CN(C)Cc2ccc(C(F)(F)F)cc2)Oc2ccc(NC(=O)Nc3ccc(F)cc3)cc2C1=O	58*	/	-2
C[C@@H]1CCCCO[C@H](CN(C)C(=O)CCC(F)(F)F)[C@H](C)CN([C@H](C)CO)C(=O)c2cc(NS(=O)(=O)c3cn(C)cn3)ccc2O1	/	/	0
C[C@H](CO)N1C[C@H](C)[C@H](CN(C)Cc2ccc3c(c2)OCO3)Oc2ccc(NC(=O)Nc3cccc4ccccc34)cc2C1=O	61*	-19	-1
O=C(O)CCCCCCC(=O)N/N=C/c1ccc(S(=O)(=O)O)o1	-12	-9	1
C[C@@H]1CN([C@H](C)CO)C(=O)c2cccc(NC(=O)c3ccncc3)c2O[C@@H]1CN(C)Cc1ccc(Cl)c(Cl)c1	76*	-7	-1
COc1ccc(CN(C)C[C@@H]2Oc3ccc(NC(=O)Cc4ccccc4)cc3CC(=O)N([C@H](C)CO)C[C@H]2C)cc1	54	9	-1
COc1ccc(NC(=O)Nc2ccc3c(c2)CC(=O)N([C@H](C)CO)C[C@H](C)[C@H](CN(C)Cc2ccc(-c4ccccc4)cc2)O3)cc1	15	-36	0
C[C@@H]1CCCCO[C@H](CN(C)S(=O)(=O)c2ccccc2)[C@@H](C)CN([C@H](C)CO)C(=O)c2cc(NC(=O)CCC(F)(F)F)ccc2O1	-16	0	1
Cc1noc(C)c1S(=O)(=O)Nc1ccc2c(c1)C(=O)N([C@H](C)CO)C[C@@H](C)[C@@H](CN(C)Cc1ccc(C(=O)Nc3ccccc3N)cc1)O2	65*	-9	0
C[C@H]1CN([C@@H](C)CO)C(=O)Cc2cc(NC(=O)Nc3cccc4ccccc34)ccc2O[C@@H]1CN(C)CC1CCCCC1	76*	-24	-1
C[C@@H]1CN([C@H](C)CO)C(=O)c2cccc(NC(=O)c3ccc(-c4nccs4)cc3)c2O[C@H]1CN(C)Cc1ccc2c(c1)OCO2	45	-4	/
C[C@@H]1CN([C@H](C)CO)C(=O)c2cc(NC(=O)CCCN(C)C)ccc2O[C@@H](C)CCCCO[C@@H]1CN(C)Cc1ccc(C(=O)O)cc1	/	/	1
O=C1O[C@@H](c2ccccc2)[C@@H](c2ccccc2)N2[C@@H](c3ccc(OCCO)cc3)[C@]3(C(=O)Nc4ccc(C#CCCO)cc43)[C@@H](C(=O)NC[C@H](O)c3ccccc3)[C@H]12	/	/	0
C[C@@H]1CCCCO[C@H](CN(C)C(=O)c2ccncc2)[C@H](C)CN([C@@H](C)CO)C(=O)c2cc(NS(=O)(=O)c3cn(C)cn3)ccc2O1	/	/	0
C[C@H]1CN([C@@H](C)CO)C(=O)c2cccc(NC(=O)c3nc4ccccc4s3)c2O[C@@H]1CN(C)S(=O)(=O)c1ccccc1	73*	-13	/
Cc1ccc(S(=O)(=O)N(C)C[C@@H]2Oc3c(NC(=O)c4cnccn4)cccc3C(=O)N([C@H](C)CO)C[C@H]2C)cc1	4	2	/
COc1ccc(S(=O)(=O)Nc2ccc3c(c2)C(=O)N([C@H](C)CO)C[C@H](C)[C@@H](CN(C)Cc2ccc(C(F)(F)F)cc2)O3)cc1	64*	-12	-1
COc1ccc(NC(=O)Nc2cccc3c2O[C@@H](CN(C)Cc2ccc(C(F)(F)F)cc2)[C@H](C)CN([C@H](C)CO)C3=O)cc1	5	-6	/
SMILES	T cruzi intra	INS-1E rescue	A1 apoptosis 2
Cc1noc(C)c1S(=O)(=O)Nc1ccc2c(c1)CC(=O)N([C@@H](C)CO)C[C@@H](C)[C@@H](CN(C)Cc1ccc(Cl)c(Cl)c1)O2	61*	-9	/
C[C@@H]1CN([C@@H](C)CO)C(=O)CCCn2cc(nn2)CO[C@H]1CN(C)Cc1ccc(Oc2ccccc2)cc1	68*	-2	0
C[C@H](CO)N1C[C@H](C)[C@H](CN(C)CC2CC2)Oc2c(NC(=O)CCCCCC(=O)Nc3ccccc3N)cccc2C1=O	10	9	0
COCCCNC(=O)[C@]1(CCS(=O)(=O)c2ccccc2)N=C(c2ccc(OCCCO)cc2)O[C@@H]1c1ccccc1	/	/	1
C[C@@H]1CN([C@H](C)CO)C(=O)Cc2cc(NC(=O)Nc3cccc4ccccc34)ccc2O[C@@H]1CN(C)Cc1ccc(-c2ccccc2)cc1	?	-2	1
C[C@@H]1CN([C@H](C)CO)C(=O)c2cccc(NS(=O)(=O)c3cccs3)c2O[C@@H]1CN(C)Cc1ccc(-c2ccccc2)cc1	-6	-11	0
CCO/N=[N+](\[O-])N1CCCC1	/	/	1
COc1ccc(NC(=O)Nc2ccc3c(c2)C(=O)N([C@@H](C)CO)C[C@H](C)[C@H](CN(C)C(=O)c2ccccc2)OCCCC[C@H](C)O3)cc1	/	/	0
C[C@@H]1CCCCO[C@@H](CN(C)C(=O)Nc2ccc(C(F)(F)F)cc2)[C@@H](C)CN([C@H](C)CO)C(=O)c2cc(NC(=O)c3ccccc3)ccc2O1	59*	-10	0
C[C@@H]1CCCCO[C@@H](CN(C)CC2CCCCC2)[C@H](C)CN([C@H](C)CO)C(=O)c2cc(NC(=O)Nc3ccc(C(F)(F)F)cc3)ccc2O1	/	/	8.3*

Screens deposited in PubChem by Broad Institute.
